# Measured values: ChEMBL document CHEMBL4627381, “Licochalcone A Selectively Resensitizes ABCG2-Overexpressing Multidrug-Resistant Cancer Cells to Chemotherapeutic Drugs” (J Nat Prod, 2020)
# Columns and labels:
# S1-M1-80 = assay: Potentiation of topotecan-induced apoptosis in human S1-M1-80 cells harboring ABCG2 (unknown origin) assessed as early apoptotic cells at 10 uM incubated for 48 hrs by annexin V/propidium iodide staining based flow cytometry (reference value: 3%); assay type: functional
# S1 [1] = assay: Induction of apoptosis in human S1 cells assessed as early apoptotic cells at 10 uM incubated for 48 hrs in presence of topotecan by annexin V/propidium iodide staining based flow cytometry (reference value: 2%); assay type: functional
# How it was run: (§1)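 S1 cells were exposed for 48 h to DMSO, 10 μM compound, 5 μM topotecan, or 5 μM topotecan plus 10 μM compound. They were then stained with 1.25 μg/mL annexin V–FITC and 0.1 mg/mL PI for 15 min at room temperature. 10000 cells per sample were analysed by flow cytometry; three independent experiments.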
# S1 [2] = assay: Induction of apoptosis in human S1 cells assessed as late apoptotic cells at 10 uM incubated for 48 hrs by annexin V/propidium iodide staining based flow cytometry (reference value: 3.6%); assay type: functional; how it was run: as §1
# [3] = target: T1, Broad substrate specificity ATP-binding cassette transporter ABCG2 (Homo sapiens, UniProt Q9UNQ0); assay: Reversal of ABCG2 (unknown origin)-mediated multidrug resistance in human H460-MX20 cells assessed as fold change in topotecan IC50 at 3 uM after 72 hrs by MTT assay relative to topotecan IC50; assay type: cell-based
# T1 sequence (Q9UNQ0 whole entry): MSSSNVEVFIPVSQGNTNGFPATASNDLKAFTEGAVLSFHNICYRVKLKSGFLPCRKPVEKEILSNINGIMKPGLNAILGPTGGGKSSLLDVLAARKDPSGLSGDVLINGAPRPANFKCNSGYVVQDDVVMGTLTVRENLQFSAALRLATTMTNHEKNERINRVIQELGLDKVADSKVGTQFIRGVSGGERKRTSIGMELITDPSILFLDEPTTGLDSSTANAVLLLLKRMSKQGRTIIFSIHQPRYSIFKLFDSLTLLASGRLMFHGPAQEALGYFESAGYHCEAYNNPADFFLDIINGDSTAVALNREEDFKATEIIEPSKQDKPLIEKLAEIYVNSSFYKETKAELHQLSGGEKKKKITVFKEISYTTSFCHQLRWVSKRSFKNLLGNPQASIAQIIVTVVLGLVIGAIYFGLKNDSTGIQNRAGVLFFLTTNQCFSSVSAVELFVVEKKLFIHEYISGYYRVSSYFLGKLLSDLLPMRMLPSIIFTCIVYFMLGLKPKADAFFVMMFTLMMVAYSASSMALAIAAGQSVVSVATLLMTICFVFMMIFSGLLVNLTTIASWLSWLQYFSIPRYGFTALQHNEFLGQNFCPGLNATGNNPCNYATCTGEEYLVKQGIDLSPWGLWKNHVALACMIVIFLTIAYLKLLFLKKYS
# How it was run: (§2)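 Cells held drug-free 7 days, seeded at 5000 per well for 24 h, then exposed 72 h to mitoxantrone or topotecan dilutions with DMSO (≤0.5%), LCA 0.5–3.0 μM, or Ko143 1.0 μM. Viability was read by MTT. IC50 came from fitted dose-response curves of three independent experiments. Fold-reversal = IC50 without modulator divided by IC50 with modulator.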
# [4] = target: T1, Broad substrate specificity ATP-binding cassette transporter ABCG2; assay: Reversal of ABCG2 (unknown origin)-mediated multidrug resistance in human H460-MX20 cells assessed as fold change in topotecan IC50 at 1 uM after 72 hrs by MTT assay relative to topotecan IC50; assay type: cell-based; how it was run: as §2
# NCI-H460 [5] = assay: Effect on topotecan-induced cytotoxicity against human H460 cells assessed as fold change in topotecan IC50 at 3 uM after 72 hrs by MTT assay relative to topotecan IC50; assay type: functional
# How it was run: (§3)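 Parental S1 colon and H460 lung cancer cells were exposed for 72 h to a mitoxantrone or topotecan concentration series, with or without modulator at 0.5–3.0 μM, and read by MTT. Fold-reversal is IC50 without modulator divided by IC50 with modulator, taken from dose-response curves of three independent experiments.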
# NCI-H460 [6] = assay: Effect on topotecan-induced cytotoxicity against human H460 cells assessed as fold change in topotecan IC50 at 0.5 uM after 72 hrs by MTT assay relative to topotecan IC50; assay type: functional; how it was run: as §3
# [7] = target: T1, Broad substrate specificity ATP-binding cassette transporter ABCG2; assay: Reversal of ABCG2 (unknown origin)-mediated multidrug resistance in human H460-MX20 cells assessed as fold change in mitoxantrone IC50 at 2 uM after 72 hrs by MTT assay relative to mitoxantrone IC50; assay type: cell-based; how it was run: as §2
# S1 [8] = assay: Effect on topotecan-induced cytotoxicity against human S1 cells assessed as fold change in topotecan IC50 at 1 uM after 72 hrs by MTT assay relative to topotecan IC50; assay type: functional; how it was run: as §3
# [9] = target: T1, Broad substrate specificity ATP-binding cassette transporter ABCG2; assay: Reversal of ABCG2 (unknown origin)-mediated multidrug resistance in human S1-M1-80 cells assessed as fold-change in mitoxantrone IC50 at 0.5 uM after 72 hrs by MTT assay relative to mitoxantrone IC50; assay type: cell-based; settings: s1-m1-80, 72 h; how it was run: as §2
# S1 [10] = assay: Effect on mitoxantrone-induced cytotoxicity against human S1 cells assessed as fold change in mitoxantrone IC50 at 0.5 uM after 72 hrs by MTT assay relative to mitoxantrone IC50; assay type: functional; how it was run: as §3
# [11] = target: T1, Broad substrate specificity ATP-binding cassette transporter ABCG2; assay: Reversal of human ABCG2-mediated multidrug resistance in HEK293/R482 cells assessed as fold-change in topotecan IC50 at 1 uM after 72 hrs by CCK8 relative to topotecan IC50; assay type: cell-based
# How it was run: (§4)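 Cells were seeded at 5000/well for 24 h, then given colchicine, etoposide, mitoxantrone or topotecan ± non-toxic modulator (0.5–3.0 μM) for 72 h, with DMSO up to 0.5%. IC50 came from fitted curves (mean ± SD, three experiments). Fold-reversal = IC50 without modulator ÷ IC50 with modulator.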
# [12] = target: T2, ATP-dependent translocase ABCB1 (Homo sapiens, UniProt P08183); assay: Reversal of human ABCB1-mediated multidrug resistance in HEK293/MDR19 cells assessed as fold change in colchicine IC50 at 3 uM after 72 hrs by CCK8 relative to colchicine IC50; assay type: cell-based; how it was run: as §4
# [13] = target: T2, ATP-dependent translocase ABCB1; assay: Reversal of human ABCB1-mediated multidrug resistance in HEK293/MDR19 cells assessed as fold change in colchicine IC50 at 2 uM after 72 hrs by CCK8 relative to colchicine IC50; assay type: cell-based; how it was run: as §4
# [14] = target: T2, ATP-dependent translocase ABCB1; assay: Reversal of human ABCB1-mediated multidrug resistance in HEK293/MDR19 cells assessed as fold change in colchicine IC50 at 1 uM after 72 hrs by CCK8 relative to colchicine IC50; assay type: cell-based; how it was run: as §4
# HEK293 = assay: Effect on Colchicine-induced cytotoxicity against HEK293 cells assessed as fold change in colchicine IC50 at 2 uM after 72 hrs by CCK8 assay relative to colchicine IC50; assay type: cell-based; settings: human, hek293, 72 h
# How it was run: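 Reversal assay in parental pcDNA-HEK293 and transfected HEK293 lines (ABCB1 for colchicine, ABCC1 for etoposide, ABCG2 for mitoxantrone/topotecan). Substrate drug series was given with or without nontoxic modulator (0.5, 1.0, 2.0 or 3.0 μM) for 72 h, with a CCK-8 read-out. Fold-reversal is substrate IC50 without modulator divided by IC50 with modulator. Three independent experiments.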
# T2 sequence (P08183 whole entry): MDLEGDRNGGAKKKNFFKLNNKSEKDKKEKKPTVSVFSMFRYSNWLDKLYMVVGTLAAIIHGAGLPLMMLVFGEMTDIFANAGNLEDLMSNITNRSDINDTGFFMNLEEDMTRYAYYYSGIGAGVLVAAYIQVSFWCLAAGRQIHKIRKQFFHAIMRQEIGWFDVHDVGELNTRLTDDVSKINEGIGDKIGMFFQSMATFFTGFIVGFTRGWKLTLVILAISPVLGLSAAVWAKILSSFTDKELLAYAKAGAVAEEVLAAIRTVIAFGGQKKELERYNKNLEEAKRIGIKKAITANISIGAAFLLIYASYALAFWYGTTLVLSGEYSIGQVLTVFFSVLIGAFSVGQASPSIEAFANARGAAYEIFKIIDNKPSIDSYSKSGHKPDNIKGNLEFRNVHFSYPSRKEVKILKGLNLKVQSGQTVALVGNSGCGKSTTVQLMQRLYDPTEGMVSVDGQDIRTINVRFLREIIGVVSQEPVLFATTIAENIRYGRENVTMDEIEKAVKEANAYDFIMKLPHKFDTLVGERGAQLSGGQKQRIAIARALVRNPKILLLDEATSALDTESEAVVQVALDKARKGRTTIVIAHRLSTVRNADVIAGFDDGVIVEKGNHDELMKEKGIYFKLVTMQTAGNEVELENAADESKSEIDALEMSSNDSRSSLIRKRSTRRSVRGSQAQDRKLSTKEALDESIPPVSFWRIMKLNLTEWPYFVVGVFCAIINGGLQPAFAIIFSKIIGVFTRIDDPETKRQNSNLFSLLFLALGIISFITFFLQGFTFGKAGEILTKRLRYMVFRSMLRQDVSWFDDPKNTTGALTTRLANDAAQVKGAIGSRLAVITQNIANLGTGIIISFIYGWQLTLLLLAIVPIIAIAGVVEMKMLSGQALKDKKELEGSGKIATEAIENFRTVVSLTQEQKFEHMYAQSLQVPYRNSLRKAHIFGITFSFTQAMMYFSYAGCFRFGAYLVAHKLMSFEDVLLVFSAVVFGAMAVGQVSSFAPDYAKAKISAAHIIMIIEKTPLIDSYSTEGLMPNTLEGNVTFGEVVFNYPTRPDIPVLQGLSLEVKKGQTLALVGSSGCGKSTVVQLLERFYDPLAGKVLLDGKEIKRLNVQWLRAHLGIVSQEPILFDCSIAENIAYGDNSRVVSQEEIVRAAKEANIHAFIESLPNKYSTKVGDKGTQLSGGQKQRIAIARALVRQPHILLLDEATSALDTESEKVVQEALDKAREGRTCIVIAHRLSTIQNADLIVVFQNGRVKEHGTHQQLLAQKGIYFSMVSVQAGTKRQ
structure (smiles),measurement,setting,value
C=CC(C)(C)c1cc(/C=C/C(=O)c2ccc(O)cc2)c(OC)cc1O [LICOAGROCHACONE A],Activity,S1-M1-80,9%
same,Activity,S1 [1],30.3%
same,Activity,S1 [2],2.7%
same,fold change (FC),[3],10.1
same,fold change (FC),[4],9.2
same,fold change (FC),NCI-H460 [5],1.7
same,fold change (FC),NCI-H460 [6],1.5
same,fold change (FC),[7],15.5
same,fold change (FC),S1 [8],0.8
same,fold change (FC),[9],1.9
same,fold change (FC),S1 [10],1.1
same,fold change (FC),[11],3.9
same,fold change (FC),[12],0.9
same,fold change (FC),[13],0.8
same,fold change (FC),[14],0.8
same,fold change (FC),HEK293,0.9
